The test system of assay [1] is Mycobacterium tuberculosis. Description: Antitubercular activity against Mycobacterium tuberculosis H37Rv. Type of assay: functional. Put shortly: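 Broth microdilution in iron-deficient GAST, in quadruplicate, with drugs from DMSO stocks and DMSO-treated control wells. Initial density 10^4–10^5 cells/assay, 37 °C, OD620 read at 10 and 14 days. MIC99 is the concentration giving complete growth inhibition.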

The target in assay [2] is T1, Salicyl-AMP ligase / salicyl-S-ArCP synthetase (Mycobacterium tuberculosis, UniProt P71716).
T1 sequence (P71716 whole entry): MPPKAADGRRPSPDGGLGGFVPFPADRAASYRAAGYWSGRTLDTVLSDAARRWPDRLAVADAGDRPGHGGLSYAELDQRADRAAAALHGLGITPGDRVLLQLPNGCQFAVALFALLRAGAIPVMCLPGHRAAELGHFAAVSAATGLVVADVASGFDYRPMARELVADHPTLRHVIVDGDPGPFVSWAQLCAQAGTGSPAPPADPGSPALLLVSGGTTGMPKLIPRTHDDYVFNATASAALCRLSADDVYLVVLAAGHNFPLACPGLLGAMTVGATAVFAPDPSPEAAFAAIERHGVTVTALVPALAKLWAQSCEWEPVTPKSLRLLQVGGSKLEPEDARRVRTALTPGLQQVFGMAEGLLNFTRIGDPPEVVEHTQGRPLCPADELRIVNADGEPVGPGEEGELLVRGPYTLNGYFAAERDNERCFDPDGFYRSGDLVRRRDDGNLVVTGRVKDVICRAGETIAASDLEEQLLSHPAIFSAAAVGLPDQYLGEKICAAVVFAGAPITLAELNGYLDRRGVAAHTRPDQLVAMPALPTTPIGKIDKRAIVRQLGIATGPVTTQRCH
Description: Inhibition of Mycobacterium tuberculosis MbtA by [32P]PPi-ATP exchange assay. Particulars: read-out: Ki app. Put shortly:
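Native MbtA (His6-SUMO tag removed), 7 nM, with 250 μM salicylic acid, 10 mM ATP and 1 mM PPi in 75 mM Tris-HCl pH 7.5, 10 mM MgCl2, 2 mM DTT. Inhibitor in DMSO preincubated 10 min at 23 °C, then [32P]PPi added and run 20 min at 37 °C. Charcoal-bound γ-[32P]ATP counted; duplicate data fit to Morrison equation ([E] 7.0 nM) for KIapp.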

The test system of assay [3] is Yersinia pseudotuberculosis. Description: Inhibitory activity against Yersinia pseudotuberculosis ATCC 6902. Format: functional. Summed up:
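Broth microdilution in triplicate in desferrated BHI (Chelex-treated plus 200 μM 2,2′-dipyridyl), with or without 150 μM FeCl3 for iron-rich conditions. Initial density 10^3–10^4 cells/well, compounds up to 100 μM, 1% DMSO control. Grown 24 h at 37 °C with shaking; OD600 read; MIC99.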

SMILES strings stand for the structures. Converted amounts (≈) assume the structure as drawn. Where only a bound is given, the exact number is not on record here.

As to `Nc1ncnc2ncn([C@@H]3O[C@H](COS(=O)(=O)NC(=O)c4ccccc4O)C[C@H]3O)c12`, the MIC99 in assay [1] came out at 1.56 µM (≈ 0.703 µg/mL); in assay [3] it was 80 µM (≈ 36 µg/mL). Also, the Ki in assay [2] was determined as 3.2 nM.
As to `Nc1ncnc2ncn([C@@H]3O[C@H](COS(=O)(=O)NC(=O)c4ccccc4O)[C@@H](O)[C@H]3O)c12`, the results for the MIC99 in assay [1] and in assay [3] were 0.29 µM (≈ 0.135 µg/mL) and 20 µM (≈ 9.33 µg/mL), respectively.
`Nc1ncnc2ncn([C@H]3C=C[C@@H](COS(=O)(=O)NC(=O)c4ccccc4O)C3)c12`: the MIC99 was greater than 200 µM in assay [1] and greater than 100 µM in assay [3]. The Ki in assay [2] came to 830 nM.
Consider `Nc1ncnc2ncn([C@@H]3C[C@H](COS(=O)(=O)NC(=O)c4ccccc4O)[C@@H](O)[C@H]3O)c12`, for which the MIC99 in assay [1] was 1.56 µM (≈ 0.725 µg/mL); in assay [3], greater than 100 µM. Moreover, the Ki in assay [2] is 2.3 nM.
As to `Nc1ncnc2ncn([C@H]3C[C@H](O)[C@@H](COS(=O)(=O)NC(=O)c4ccccc4O)O3)c12`, in assay [2], the Ki was 3.5 nM.
Consider `Nc1ncnc2ncn(COCCOS(=O)(=O)NC(=O)c3ccccc3O)c12`, for which the MIC99 in assay [1] is greater than 200 µM; in assay [3], greater than 100 µM. In addition, the Ki in assay [2] worked out at 16700 nM.
Regarding `Nc1ncnc2ncn([C@H]3CC[C@@H](COS(=O)(=O)NC(=O)c4ccccc4O)C3)c12`, the MIC99 in assay [1] is greater than 200 µM. Also, in assay [2], the Ki came out at 61 nM.
`NNC(=O)c1ccncc1` [ISONIAZID] displayed an MIC99 in assay [1] of 0.18 µM (≈ 0.0247 µg/mL).
Regarding `Nc1ncnc2ncn([C@@H]3O[C@H](CNS(=O)(=O)NC(=O)c4ccccc4O)[C@@H](O)[C@H]3O)c12`, the MIC99 in assay [1] is 0.19 µM (≈ 0.0884 µg/mL). In assay [2], the Ki is 3.7 nM.

Values taken from ChEMBL document CHEMBL1138866, “Antitubercular nucleosides that inhibit siderophore biosynthesis: SAR of the glycosyl domain” (J Med Chem, 2006).
